Source: ChEMBL document CHEMBL1212938, “Inhibition of mycobacterial replication by pyrimidines possessing various C-5 functionalities and related 2'-deoxynucleoside analogues using in vitro and in vivo models” (J Med Chem, 2010)
Values after ≈ are worked out from the molar mass of the structure shown. Active and inactive are the calls of the source. The rule behind the calls is not given here.

Assays:
[1] = test system: Mycobacterium tuberculosis; assay: Antitubercular activity against Mycobacterium tuberculosis H37Ra after 6 days by microplate alamar blue assay; assay type: functional; conditions: 144 h
How it was run: (§1)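 MABA run in 7H9GC medium, with drug diluted from DMSO stocks made at 100× the highest final concentration. Final levels were 100, 50, 10, 5, 2.5 and 1 μg/mL in triplicate, and the experiment was done three times. Inoculum was 2.5 × 10⁵ CFU/mL final. Alamar Blue plus Tween-80 was added once bacteria-only control wells turned pink, from day 6 on, and plates were read visually and by fluorescence after 24 h. Visual MIC is the lowest concentration preventing the blue-to-pink change. Mean percent inhibition was taken relative to bacteria-only and medium-only wells.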

[2] = test system: Mycobacterium tuberculosis; assay: Antitubercular activity against Mycobacterium tuberculosis H37Ra at 1 ug/ml after 6 days by microplate alamar blue assay; assay type: functional; conditions: 144 h; how it was run: as §1
[3] = test system: Mycobacterium tuberculosis; assay: Antitubercular activity against Mycobacterium tuberculosis H37Ra at 100 ug/ml after 6 days by microplate alamar blue assay; assay type: functional; conditions: 144 h; how it was run: as §1
[4] = test system: Mycobacterium tuberculosis; assay: Antitubercular activity against Mycobacterium tuberculosis H37Ra at 10 ug/ml after 6 days by microplate alamar blue assay; assay type: functional; conditions: 144 h; how it was run: as §1
Staphylococcus aureus = assay: Antibacterial activity against Staphylococcus aureus at 100 ug/ml after 16 to 20 hrs by broth microdilution method; assay type: functional, organism-based
[5] = test system: Staphylococcus epidermidis; assay: Antibacterial activity against Staphylococcus epidermidis at 100 ug/ml after 16 to 20 hrs by broth microdilution method; assay type: functional, organism-based
Enterococcus faecalis = assay: Antibacterial activity against Enterococcus faecalis at 100 ug/ml after 16 to 20 hrs by broth microdilution method; assay type: functional, organism-based
Bacillus subtilis = assay: Antibacterial activity against Bacillus subtilis at 100 ug/ml after 16 to 20 hrs by broth microdilution method; assay type: functional, organism-based
Streptococcus pneumoniae = assay: Antibacterial activity against Streptococcus pneumoniae at 100 ug/ml after 16 to 20 hrs by broth microdilution method; assay type: functional, organism-based
Streptococcus pyogenes = assay: Antibacterial activity against Streptococcus pyogenes at 100 ug/ml after 16 to 20 hrs by broth microdilution method; assay type: functional, organism-based
Listeria monocytogenes = assay: Antibacterial activity against Listeria monocytogenes at 100 ug/ml after 16 to 20 hrs by broth microdilution method; assay type: functional, organism-based
Salmonella typhimurium = assay: Antibacterial activity against Salmonella Typhimurium at 100 ug/ml after 16 to 20 hrs by broth microdilution method; assay type: functional, organism-based; conditions: Salmonella enterica subsp. enterica serovar Typhimurium
Escherichia coli = assay: Antibacterial activity against Escherichia coli at 100 ug/ml after 16 to 20 hrs by broth microdilution method; assay type: functional, organism-based
Proteus vulgaris = assay: Antibacterial activity against Proteus vulgaris at 100 ug/ml after 16 to 20 hrs by broth microdilution method; assay type: functional, organism-based
Pseudomonas aeruginosa = assay: Antibacterial activity against Pseudomonas aeruginosa at 100 ug/ml after 16 to 20 hrs by broth microdilution method; assay type: functional, organism-based
[6] = test system: Mycobacterium tuberculosis; assay: Antitubercular activity against Mycobacterium tuberculosis H37Ra at 50 ug/ml after 6 days by microplate alamar blue assay; assay type: functional; conditions: 144 h; how it was run: as §1
[7] = test system: Mycobacterium tuberculosis; assay: Antitubercular activity against Mycobacterium tuberculosis H37Ra at 5 ug/ml after 6 days by microplate alamar blue assay; assay type: functional; conditions: 144 h; how it was run: as §1
[8] = Cytotoxicity against human HuH7 cells assessed as cell viability after 2 days by XTT assay; assay type: cell-based, Huh-7; conditions: HuH7 cells
How it was run: (§2)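 Huh-7 cells seeded at 1 × 10⁵ cells/well and left to attach 6-8 h. Medium then replaced with compound at 200, 100, 50, 10 or 1 μg/mL, with a DMSO control, and incubated 2 days at 37 °C. Viability by XTT, absorbance read at 450-500 nm.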

[9] = Cytotoxicity against human HuH7 cells assessed as cell viability at 200 ug/ml after 2 days by XTT assay; assay type: cell-based; conditions: huh-7, 48 h; how it was run: as §2
[10] = Cytotoxicity against human HuH7 cells assessed as cell viability at > 200 ug/ml after 2 days by [3H]thymidine incorporation assay; assay type: cell-based; conditions: huh-7, 48 h
[11] = test system: Mycobacterium tuberculosis; assay: Antitubercular activity against Mycobacterium tuberculosis H37Ra infected in BALB/c mouse assessed as reduction of CFU counts in lungs at 50 mg/kg, ip administered 5 days after infection for 25 days measured after 3 days last dose; assay type: functional, organism-based; design: dose 50 mg/kg
How it was run: (§3)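 Female BALB/c mice, 5–6 weeks old, were infected iv via the tail vein with about 2.5 × 10⁵ CFU of H37Ra in PBS, 5 per group. From day 5, drug was given ip at 50 mg/kg, 5 days/week, for 25 treatment days, in 10% DMSO–saline or poly(ethylene glycol) methyl ether. Controls received diluent only. Three days after the last dose, lung, liver and spleen homogenates were plated on 7H11 agar at 37 °C for up to 4 weeks. Colony counts were done blinded.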

[12] = test system: Mycobacterium tuberculosis; assay: Antitubercular activity against Mycobacterium tuberculosis H37Ra infected in BALB/c mouse assessed as reduction of CFU counts in liver at 50 mg/kg, ip administered 5 days after infection for 25 days measured after 3 days last dose; assay type: functional, organism-based; design: dose 50 mg/kg; how it was run: as §3
[13] = test system: Mycobacterium tuberculosis; assay: Antitubercular activity against Mycobacterium tuberculosis H37Ra infected in BALB/c mouse assessed as reduction of CFU counts in spleen at 50 mg/kg, ip administered 5 days after infection for 25 days measured after 3 days last dose; assay type: functional, organism-based; design: dose 50 mg/kg; how it was run: as §3
Mus musculus = assay: Toxicity in Mycobacterium tuberculosis H37Ra infected in BALB/c mouse assessed as adverse effect at 50 mg/kg, ip administered 5 days after infection for 25 days; assay type: organism-based; design: dose 50 mg/kg, route intraperitoneal; conditions: in vivo
How it was run: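 BALB/c mice infected with H37Ra were given 50 mg/kg ip in 10% DMSO–saline from day 5 post-infection, 5 days/week, over 25 treatment days. They were monitored for weight loss and behavioural changes and examined by gross necropsy after euthanasia.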

[14] = test system: Mycobacterium tuberculosis; assay: Antitubercular activity against Mycobacterium tuberculosis H37Ra at 2.5 to 5 ug/ml after 6 days by microplate alamar blue assay; assay type: functional; how it was run: as §1

| Structure (SMILES) | MIC50 [1] | inhibition at 1 µg/mL [2] | inhibition at 100 µg/mL [3] | inhibition at 10 µg/mL [4] | Activity (Staphylococcus aureus) | Activity [5] | Activity (Enterococcus faecalis) | Activity (Bacillus subtilis) | Activity (Streptococcus pneumoniae) | Activity (Streptococcus pyogenes) | Activity (Listeria monocytogenes) | Activity (Salmonella typhimurium) | Activity (Escherichia coli) | Activity (Proteus vulgaris) | Activity (Pseudomonas aeruginosa) | inhibition at 50 µg/mL [6] | inhibition at 5 µg/mL [7] | CC50 at 48 h [8] | Activity [9] | Activity [10] | other results |
| --- | --- | --- | --- | --- | --- | --- | --- | --- | --- | --- | --- | --- | --- | --- | --- | --- | --- | --- | --- | --- | --- |
| NNC(=O)c1ccncc1 [ISONIAZID] | < 1 µg/mL | 100% |  |  |  |  |  |  |  |  |  |  |  |  |  |  |  |  |  |  |  |
| CCCc1cc2c[nH]c(=O)nc2o1 | 100 µg/mL (≈ 561 µM) |  | 50% | 0% | inactive | inactive | inactive | inactive | inactive | inactive | inactive | inactive | inactive | inactive | inactive |  |  |  |  |  |  |
| CCCCCc1ccc(C#Cc2c[nH]c(=O)[nH]c2=O)cc1 | 10 µg/mL (≈ 35.4 µM) |  | 90% | 50% | inactive | inactive | inactive | inactive | inactive | inactive | inactive | inactive | inactive | inactive | inactive | 50% | 0% | > 100 µg/mL | Non-toxic | Non-toxic |  |
| O=c1[nH]cc(C#Cc2ccccn2)c(=O)[nH]1 | 5 µg/mL (≈ 23.5 µM) |  | 90% | 60% | inactive | inactive | inactive | inactive | inactive | inactive | inactive | inactive | inactive | inactive | inactive | 70% | 50% | > 100 µg/mL | Non-toxic | Non-toxic | Activity [11]: Active; Activity [12]: Active; Activity [13]: Active; Activity (Mus musculus): Non-toxic |
| O=c1[nH]c(=O)n([C@H]2C[C@H](O)[C@@H](CO)O2)cc1C#Cc1ccccn1 | 2.5 µg/mL (≈ 7.59 µM) |  | 90% | 68% | inactive | inactive | inactive | inactive | inactive | inactive | inactive | inactive | inactive | inactive | inactive | 78% |  |  | Non-toxic | Non-toxic | inhibition (INH) [14]: 50% |
| CO[C@H]1/C=C/O[C@@]2(C)Oc3c(C)c(O)c4c(O)c(c(/C=N/N5CCN(C)CC5)c(O)c4c3C2=O)NC(=O)/C(C)=C\C=C\[C@H](C)[C@H](O)[C@@H](C)[C@@H](O)[C@@H](C)[C@H](OC(C)=O)[C@@H]1C [RIFAMPIN] | < 1 µg/mL | 100% |  |  |  |  |  |  |  |  |  |  |  |  |  |  |  |  |  |  |  |
| C(C#Cc1ccccn1)#Cc1ccccn1 | < 1 µg/mL | 80% | 100% | 100% | inactive | inactive | inactive | inactive | inactive | inactive | inactive | inactive | inactive | inactive | inactive | 100% |  |  | Non-toxic | Non-toxic |  |
| N[C@@H]1CONC1=O [CYCLOSERINE] | 5 µg/mL (≈ 49 µM) |  |  | 67% |  |  |  |  |  |  |  |  |  |  |  |  | 50% |  |  |  | Activity [11]: Active; Activity [12]: Active; Activity [13]: Active |
| O=c1[nH]cc(C#Cc2ccccc2)c(=O)[nH]1 | > 10 µg/mL |  | 90% | 40% | inactive | inactive | inactive | inactive | inactive | inactive | inactive | inactive | inactive | inactive | inactive | 90% |  | > 100 µg/mL | Non-toxic | Non-toxic |  |
| CCCc1ccc(C#Cc2c[nH]c(=O)[nH]c2=O)cc1 | < 10 µg/mL |  | 90% | 55% | inactive | inactive | inactive | inactive | inactive | inactive | inactive | inactive | inactive | inactive | inactive | 55% | 0% | > 100 µg/mL | Non-toxic | Non-toxic |  |
